In the library only some 2.5% were active in any assay of this set; here they are far more common.
Rin1-Abl PPI inh: inhibitors of Rin1-Abl protein binding, primary screen, biochemical, TR-FRET; inhibition, % at 7.35 µM; 360,000 tested, 0.4% active; AID 588664, 2011; in the data active = inhibition above about 5%, passing the limit was not always enough
B2AR ag: beta2AR agonists driving receptor internalization, primary screen, cell-based, FAP fluorogen, flow cytometry; Am2.2-beta2AR cells; Beta-2 adrenergic receptor (Homo sapiens), P07550; 340,000 tested, 0.43% active; response, % (test concentration not listed); AID 504454, 2011;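 active = response above a set limit, near 3 SD of response in nonfluorescent compounds, cut at about 42% in these data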
Arrestin-AP2 inh: inhibitors of beta-arrestin/AP2 binding, primary screen, biochemical, GPCR trafficking, flow cytometry. 340,000 tested, 0.31% active. FITC-arrestin peptide / GST-AP2 beads; AP2 beta2 appendage carries R879A mutation. inhibition, % at 10 µM;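 active = inhibition above a set limit, near 3 SD of compounds lacking own fluorescence, cut at about 54% in these data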;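 note: plate controls were DMSO wells for no effect and 5 µM unlabelled arrestin peptide for full effect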
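System: GST-AP2 R879A glutathione beads | Also added: FITC-arrestin peptide, 50 nM | Times: 12 min plus 1 h, RT | Signal: Bead flow cytometry, FITC channel | Buffer or medium: PBS with 0.05% Tween 20 and 0.1% BSA | Read-out basis: Percent drop in bead-associated FITC signal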
UHRF1 binding: UHRF1 methylated DNA binding inhibitors, primary screen, counter-screen for MBD2 inhibitor project, biochemical, TR-FRET, human UHRF1, single concentration. 370,000 tested, 0.75% active. AID 687016, 2013. UHRF1 binding to methylated oligo. inhibition, % at 4.4 µM; in the data active = inhibition above about 21%;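 note: UHRF1 SRA domain binding a hemimethylated CpG hairpin DNA probe; 0% = median of test compound wells and 100% = reference inhibitor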
MBD2 inh: inhibitors of MBD2 binding to methylated DNA, primary screen, biochemical, TR-FRET, DNA-binding domain, human | inhibition, % at 4.4 µM | 370,000 tested, 0.31% active | MBD2 binding to methylated oligonucleotide; in the data active = inhibition above about 13%
Target sequence (Q9UBB5 whole entry, looked up, the tested form may be a part): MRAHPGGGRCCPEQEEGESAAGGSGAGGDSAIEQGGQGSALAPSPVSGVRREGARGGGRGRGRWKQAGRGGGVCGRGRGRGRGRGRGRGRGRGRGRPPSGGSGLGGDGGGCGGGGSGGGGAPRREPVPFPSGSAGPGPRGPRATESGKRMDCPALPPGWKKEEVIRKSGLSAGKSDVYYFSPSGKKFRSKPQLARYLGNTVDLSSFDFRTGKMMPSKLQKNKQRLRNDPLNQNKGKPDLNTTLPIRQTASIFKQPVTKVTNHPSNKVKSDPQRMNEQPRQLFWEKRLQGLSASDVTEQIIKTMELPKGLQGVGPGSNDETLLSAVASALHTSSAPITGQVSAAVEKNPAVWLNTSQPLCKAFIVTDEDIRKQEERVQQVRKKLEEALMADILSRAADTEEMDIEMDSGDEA
ABHD5 PLIN5 PPI: ABHD5-PLIN5 interaction inhibitors, primary screen, cell lysate, split luciferase complementation, luminescence; Perilipin-5 (Homo sapiens) + 1-acylglycerol-3-phosphate O-acyltransferase ABHD5 (Homo …; Split G. princeps luciferase complementation, 4 h; inhibition, % at 4 µM; 360,000 tested, 0.78% active;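 active = inhibition above the mean inhibition across every tested compound plus 3 SD, cut at about 22% in these data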;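 note: 0% = DMSO only wells and the 100% control is not disclosed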
ABHD5 PLIN5 conf: ABHD5-PLIN5 interaction inhibitors, confirmation, biochemical, luminescence. 2,200 tested, 67% active. inhibition, % at 4 µM. shares compounds with ABHD5 PLIN5 PPI. AID 651612, 2012; in the data active = inhibition above about 23%;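 note: 0% = DMSO vehicle wells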
HNF4 split-luc: HNF4 dimerization inhibitors, counter-screen for ABHD5-PLIN5 interaction inhibitor project, biochemical, split-luciferase complementation, luminescence. shares compounds with ABHD5 PLIN5 PPI. inhibition, % at 4 µM. 2,200 tested, 77% active. AID 651674, 2012;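 active = mean inhibition across replicate wells exceeding the computed hit threshold, cut at about 13% in these data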;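 note: light from luciferase halves that rejoin when HNF4 fusion proteins dimerize; 0% = DMSO only wells and the 100% control is not given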
* marks the source's active call; other numbers are inactive results; . = no result shown.

SMILES	Rin1-Abl PPI inh	B2AR ag	Arrestin-AP2 inh	UHRF1 binding	MBD2 inh	ABHD5 PLIN5 PPI	ABHD5 PLIN5 conf	HNF4 split-luc
Cc1[nH]c(=O)[nH]c(=O)c1S(=O)(=O)N1CCCCC1	1	12	18	-2	0	29*	-2	16*
C[C@H]1[C@@H](NCc2ccccc2)CC[C@@]23CCCN2C(=O)CCC[C@@H]13	.	.	.	-1	-2	.	.	.
CCCc1nc(C)c2c(=O)[nH]c(-c3cc(S(=O)(=O)N4CCN(CC)CC4)ccc3OCC)nn12	-2	1	4	0	-3	62*	68*	29*
C#CCNC(=O)C[C@@H]1C(=O)N(CC=C)/C2=C/CCCCC[C@]21C(=O)OCC	.	.	.	0	-6	.	.	.
OC(c1cccc(Cl)c1)c1nc(-c2ccoc2)cs1 (stereo not drawn)	-1	.	.	-1	12	27*	47*	43*
CCCCOC(=O)/C=C\C(=O)NC(N)=O	0	7	37	-1	4	51*	71*	57*
Cc1ccccc1Cn1cc(CN2[C@@H](Cc3ccccc3)COc3cc(Br)ccc3S2(=O)=O)nn1	.	.	.	2	2	.	.	.
C(=C\c1ccccc1)/CSc1nnc(-c2cnccn2)n1Cc1ccco1	1	-5	7	-4	0	37*	19	29*
O=C(COC(=O)/C=C/c1ccco1)Nc1ccccc1	0	-6	-14	4	1	2	.	.
Cc1ccc(C2CC(c3ccc(Cl)cc3)=NNC2=O)cc1 (stereo not drawn)	-1	-3	-3	-3	-5	-2	.	.
N#Cc1c2ccc(OCC(N)=O)cc2n2ccccc12	-2	-5	0	-1	0	-1	.	.
CSc1nc2nc3c(cc2c(=O)n1-c1ccccc1)COC(C)(C)C3	2	-16	1	2	0	0	.	.
O=C(NCCc1nc2ccccc2n1C/C=C/c1ccccc1)C1CCCCC1	.	.	.	-1	-4	.	.	.
COc1cccc(C(=O)/C=C/c2ccc(N3CCCCC3)c([N+](=O)[O-])c2)c1	0	2	-8	4	4	29*	87*	73*
CC[C@H](CCCc1ccc(OC)cc1)CCC(=O)N1CCOCC1	.	.	.	0	-1	.	.	.
CCOC(=O)Cc1csc(NC(=O)NC2(C(F)(F)F)Oc3ccccc3O2)n1	-2	-2	32	0	1	26*	62*	91*
C(=C\c1ccco1)/C1=NN(c2ccccc2)C(c2ccco2)C1 (stereo not drawn)	-3	-10	-8	.	.	34*	27*	18*
CC1CC(=O)Nc2ccccc2N1S(=O)(=O)c1ccc(Cl)cc1 (stereo not drawn)	4	-2	8	0	1	10	.	.
Cc1ccc2nc(/C(C#N)=C\c3ccc(N4CCOCC4)o3)[nH]c2c1	-25	-93	-14	-6	-8	24*	31*	44*
Cc1cc(C)n2c(=O)c3ccc(Cl)cc3nc2c1C#N	2	-8	-7	0	-2	2	.	.
COc1ccc(C(=O)/C=C2/C(=O)Nc3ccccc32)c(OC)c1	-2	23	7	0	-7	69*	95*	98*
Cc1ccc(NC(=O)CSc2nnc(-c3cnccn3)n2Cc2ccco2)cc1	-1	4	26	-1	-3	8	.	.
O=C(NC1CCCCC1)Oc1cc2oc(=O)sc2cc1Br	5	1	-21	12	-1	43*	-21	42*
CCOC(=O)CSc1nc2cc(C(=O)N3CCCC3)ccc2c(=O)n1Cc1ccccc1	-1	-5	21	2	-2	7	.	.
CCCCS(=O)(=O)/C=C\C1C2C=CC(C2)C1S(=O)(=O)CCCC (stereo not drawn)	1	-2	-6	-2	4	-2	.	.
SMILES	Rin1-Abl PPI inh	B2AR ag	Arrestin-AP2 inh	UHRF1 binding	MBD2 inh	ABHD5 PLIN5 PPI	ABHD5 PLIN5 conf	HNF4 split-luc
CN(CCc1ccccn1)C(=O)c1cc2ccccn2n1	.	.	.	4	1	.	.	.
O=C(/C=C/c1cccs1)c1cc(Br)ccc1OC(=O)N1CCOCC1	-2	-9	1	-5	-7	25*	57*	40*
CCC(=O)Nc1ccc(/C=C(\C(C)=O)C(=O)c2ccccc2)cc1	1	-3	-12	-3	4	28*	44*	51*
CCCCC(=O)NC(c1cccc([N+](=O)[O-])c1)c1ccc2cccnc2c1O (stereo not drawn)	2	6	38	-13	-1	33*	29*	-2
CCCCCCCCCC[n+]1cccc2c3ccccc3ccc21	-1	-4	-32	-1	2	27*	18	5
CCC(=O)Nc1cccc(C(=O)/C=C/c2cc(Br)ccc2OC)c1	4	42	7	-3	3	51*	92*	79*
c1nc(NCC2CCCC2)c2cc(-c3ccc4c(c3)OCO4)ccc2n1	.	.	.	1	3	.	.	.
Cc1cccc(/C=C/C(=O)c2ccc([N+](=O)[O-])o2)c1	0	87*	13	-6	1	77*	104*	108*
O=C(CSc1nnc(-c2cccnc2)n1-c1ccccc1)Nc1ccc(OCc2ccccc2)cc1	.	.	.	1	-3	.	.	.
CCOc1ccc(CNCCc2ccc(S(N)(=O)=O)cc2)cc1	3	-6	-1	2	1	4	.	.
COc1ccc(N2CCN(C(=O)CSc3nnc(-c4cccnc4)n3-c3ccc(F)cc3)CC2)cc1	0	2	-14	3	-2	-10	.	.
O=C(CSc1nnc(-c2ccccc2)c(-c2ccccc2)n1)N1CCOCC1	-3	-1	4	1	-3	-2	.	.
Cc1cccc(NC(=O)CSc2nnc(-c3cnccn3)n2Cc2ccco2)c1	-4	-2	0	0	0	68*	11	11
Cc1cc(Br)cn2c(Cc3ccsc3)c(-c3ccco3)nc12	-24	.	.	3	6	15	.	.
O=C1C=CC(n2cc(F)c(=O)[nH]c2=O)O1 (stereo not drawn)	0	.	.	6	8	31*	42*	33*
Cc1nn(CCc2nc(-c3ccco3)cs2)c2[nH]c(=O)cc(C(F)(F)F)c12	4	-9	17	-2	1	41*	21	16*
COC(=O)[C@H]1C[C@@]2(N3CCCC3)c3ccccc3N[C@H]2N1S(C)(=O)=O	.	.	.	0	2	.	.	.
CCOCCCn1c(=NC(=O)c2ccco2)c(C(=O)OCC)cc2c(=O)n3cccc(C)c3nc21	-8	-6	5	-6	-7	27*	19	30*

From PubChem
